According to paper PMC3832383 (Drug Design, Development and Therapy, 2013):
Values after ≈ are worked out from the molar mass of the structure shown.

Test system: P. falciparum strain NF54
Experiment: [3H]hypoxanthine incorporation assay, unsynchronized parasites
Format: cell-based
Settings: Plasmodium falciparum, NF54, 72 h
In short: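 Two ways of diluting the 10 mg/mL stock were compared. In one, the stock went straight into hypoxanthine-free medium. In the other, it was diluted 1/50 in co-solvent, then 1/100 and 1/2 in hypoxanthine-free medium.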

Row | Compound | IC50
1 | C[C@@H]1CC[C@H]2[C@@H](C)C(=O)O[C@@H]3O[C@@]4(C)CC[C@@H]1[C@]32OO4 [artemisinin] | 3 ng/mL (≈ 0.0106 µM)
2 | OC(c1cc(C(F)(F)F)nc2c(C(F)(F)F)cccc12)C1CCCCN1 (stereo not drawn) [mefloquine] | 4.1 ng/mL (≈ 0.0108 µM)
3 | CCc1nc(N)nc(N)c1-c1ccc(Cl)cc1 [pyrimethamine] | 3 ng/mL (≈ 0.0121 µM)

The remaining lines, values ahead:

Row | IC50 | Compound
4 | 1.5 ng/mL (≈ 0.00422 µM) | CCN(CC)Cc1cc(Nc2ccnc3cc(Cl)ccc23)ccc1O [amodiaquine]
5 | 7.8 ng/mL (≈ 0.0146 µM) | Clc1ccc2c(N3CCN(CCCN4CCN(c5ccnc6cc(Cl)ccc56)CC4)CC3)ccnc2c1 [piperaquine]
6 | 2.6 ng/mL (≈ 0.00502 µM) | COc1ccc2nc3cc(Cl)ccc3c(Nc3cc(CN4CCCC4)c(O)c(CN4CCCC4)c3)c2n1 [pyronaridine]

Test system: P. falciparum strain NF54
Experiment: not given
Settings: unsynchronized NF54; cited from earlier work

Row | Compound | IC50
7 | O=C1C(O)=C([C@H]2CC[C@H](c3ccc(Cl)cc3)CC2)C(=O)c2ccccc21 [atovaquone] | 0.38 ng/mL (≈ 0.00104 µM)
8 | [H]/N=C(\N/C(=N/[H])Nc1ccc(Cl)cc1)NC(C)C [proguanil] | 440 ng/mL (≈ 1.73 µM)

Test system: Plasmodium falciparum strain NF54 (rings, trophozoites, schizonts)
Experiment: In vitro assessment of stage-specific activity, synchronous cultures
Format: cell-based
Settings: control drug; data not shown
In short: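 P. falciparum NF54 synchronized by two 5% D-sorbitol treatments, with intervals set to give rings (>80%, ≤6 h old), trophozoites (≥80%, ≤20 h) or early schizonts (≤36 h). Stages were exposed 6 or 24 h to two-fold dilutions (final 250–7.81 ng/mL) in hypoxanthine-free medium, co-solvent <0.5%, then washed and assessed by [3H]hypoxanthine incorporation. Values are mean ± SD of 3–4 independent experiments.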

Row | Compound | effect against ring and trophozoite stages
9 | CCc1nc(N)nc(N)c1-c1ccc(Cl)cc1 [pyrimethamine] | ineffective
